{
  "source": "ChEMBL document CHEMBL1123985",
  "about": "“Oral absorption of cephalosporin antibiotics. 1. Synthesis, biological properties, and oral bioavailability of 7-(arylacetamido)-3-chloro cephalosporins in animals” (J Med Chem, 1988)",
  "key": {"[1]": {"assay": "Compound was tested for percent of oral bioavailability in mice; 56-74", "type": "ADME, organism-based", "conditions": "mouse, in vivo, read-out: Bioavailabiility", "outline": "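Male Cox mice given water and liquid diet overnight; 20 mg/kg in saline (2 mg/mL) sc or orally; urine from collection cages plus bladder contents over 2 h; activity by agar well assay with Bacillus subtilis ATCC 6633. Bioavailability from percent dose excreted in urine after oral vs parenteral dosing.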"}, "[2]": {"assay": "Bioavailability in rat", "type": "ADME, organism-based", "conditions": "in vivo", "outline": "(§1)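 Male Wistar rats (200-300 g), jugular-cannulated, upper GI emptied by light cycle; 20 mg/kg in saline (6 mg/mL) sc or orally. Urine collected in wire-bottom cages, assayed by B. subtilis agar well method. Mean ± SD recovery with N and range; bioavailability = oral over mean sc recovery.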"}, "Klebsiella pneumoniae": {"test_system": "Klebsiella pneumoniae", "assay": "Minimum inhibitory concentration against X68 strain of Klebsiella pneumoniae", "type": "functional"}, "Staphylococcus aureus [3]": {"test_system": "Staphylococcus aureus", "assay": "Minimum inhibitory concentration against X1.1 strain of Staphylococcus aureus", "type": "functional"}, "Streptococcus pneumoniae [4]": {"test_system": "Streptococcus pneumoniae", "assay": "Minimum inhibitory concentration against park strain of Streptococcus pneumoniae"}, "Haemophilus influenzae [5]": {"test_system": "Haemophilus influenzae", "assay": "Minimum inhibitory concentration against sens CL strain of Haemophilus influenzae", "type": "functional"}, "[6]": {"assay": "Percent of urinary recovery in rats after, oral administration of single 20 mg/kg dose in solution (N,range)", "type": "ADME, organism-based", "set-up": "dose 20 mg/kg, route oral", "conditions": "rat, urine, read-out: Recovery", "outline": "as §1"}, "[7]": {"assay": "Mean plasma levels in rats 1 hr after iv administration of 100 mg/kg of probenecid 5 min prior to test compound", "type": "ADME, organism-based", "set-up": "dose 100 mg/kg, route intravenous", "conditions": "rat, read-out: Plasma levels", "outline": "(§2)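 Rats, jugular vein cannulated (two per group), test compound iv 20 mg/kg; probenecid 100 mg/kg iv 5 min before in treated groups. Heparinized plasma sampled at 5, 20, 40 min and 1, 2, 3 h, assayed microbiologically (B. subtilis agar well). AUC 0-3 h in μg min/mL; half-life in min.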"}, "Escherichia coli": {"test_system": "Escherichia coli", "assay": "Minimum inhibitory concentration against EC14 strain Escherichia coli", "type": "functional"}, "Streptococcus pyogenes [8]": {"test_system": "Streptococcus pyogenes", "assay": "Minimum inhibitory concentration against Streptococcus pyogenes C203", "type": "functional"}, "Streptococcus pneumoniae [9]": {"test_system": "Streptococcus pneumoniae", "assay": "Minimum inhibitory concentration against Park strain of Streptococcus pneumoniae"}, "Staphylococcus aureus [10]": {"test_system": "Staphylococcus aureus", "assay": "Minimum inhibitory concentration against S13E strain of Staphylococcus aureus", "type": "functional"}, "[11]": {"assay": "Area under plasma concentration vs time curve observed in Rhesus monkeys after, iv administration of single 30 mg/kg dose", "type": "ADME, organism-based, Macaca mulatta", "set-up": "dose 30 mg/kg, route intravenous", "conditions": "rhesus monkey", "outline": "(§3)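 Rhesus monkeys, adult males, six animals per compound, each given drug orally and iv; fasted overnight. Single 30 mg/kg solution doses, by nasogastric tube (in water) or saphenous vein (in isotonic lactated Ringer). Plasma sampled at intervals, frozen at -70 °C, antibacterial activity by microbiological assay. AUC in μg min/mL; oral bioavailability from oral vs iv AUC.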"}, "Salmonella": {"test_system": "Salmonella", "assay": "Minimum inhibitory concentration against X514 strain of Salmonella", "type": "functional"}, "[12]": {"assay": "Oral bioavailability in dog (female mongrel)", "type": "ADME, organism-based, Canis lupus familiaris", "conditions": "in vivo", "outline": "(§4)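 Six female mongrel dogs (14-23 kg) fasted overnight, bladder catheterized; single 15 mg/kg solution doses by stomach tube (in water, total 500 mL) or cephalic vein (saline or pH 6.0 NaCl/phosphate/acetate buffer). Plasma sampled at intervals; activity by disk-plate agar diffusion against E. coli MB 3804, standards in dog serum or buffer. AUC μg min/mL, mean ± SEM; BA from iv vs po AUC and urinary recovery.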"}, "Staphylococcus aureus [13]": {"test_system": "Staphylococcus aureus", "assay": "Minimum inhibitory concentration against 3055 strain of Staphylococcus aureus"}, "[14]": {"assay": "Mean plasma levels in rats 2 hr after iv administration of 100 mg/kg of probenecid 5 min prior to test compound", "type": "ADME, organism-based", "set-up": "dose 100 mg/kg, route intravenous", "conditions": "rat, read-out: Plasma levels", "outline": "as §2"}, "Staphylococcus aureus [15]": {"test_system": "Staphylococcus aureus", "assay": "Minimum inhibitory concentration against V41 strain of Staphylococcus aureus", "type": "functional"}, "Canis familiaris [16]": {"test_system": "Canis familiaris", "assay": "Area under plasma concentration vs time curve observed in female mongrel dogs after, iv administration of single 15 mg/kg dose", "type": "ADME, organism-based, Canis lupus familiaris", "set-up": "dose 15 mg/kg, route intravenous", "conditions": "dog, in vivo", "outline": "as §4"}, "Canis familiaris [17]": {"test_system": "Canis familiaris", "assay": "Area under plasma concentration vs time curve observed in female mongrel dogs after, oral administration of single 15 mg/kg dose", "type": "ADME, organism-based, Canis lupus familiaris", "set-up": "dose 15 mg/kg, route oral", "conditions": "dog, in vivo", "outline": "as §4"}, "[18]": {"assay": "Minimum inhibitory concentration against N9 strain of Shigella sonnei", "type": "functional"}, "[19]": {"test_system": "Staphylococcus epidermidis", "assay": "Minimum inhibitory concentration against 222 strain of Staphylococcus epidermidis", "type": "functional"}, "Haemophilus influenzae [20]": {"test_system": "Haemophilus influenzae", "assay": "Minimum inhibitory concentration against res 76 strain of Haemophilus influenzae", "type": "functional"}, "[21]": {"assay": "Area under plasma concentration vs time curve observed in Rhesus monkeys after oral administration of single 30 mg/kg dose", "type": "ADME, organism-based, Macaca mulatta", "set-up": "dose 30 mg/kg, route oral", "conditions": "rhesus monkey", "outline": "as §3"}, "[22]": {"assay": "Mean plasma levels in rats 3h after intravenous administration of 20 mg/kg of compound", "type": "ADME, organism-based", "set-up": "dose 20 mg/kg, route intravenous", "conditions": "rat, read-out: Plasma levels", "outline": "as §2"}, "[23]": {"assay": "Mean plasma levels in rats 40 min after iv administration of 100 mg/kg of probenecid 5 min prior to test compound", "type": "ADME, organism-based", "set-up": "dose 100 mg/kg, route intravenous", "conditions": "rat, read-out: Plasma levels", "outline": "as §2"}, "[24]": {"assay": "Area under plasma concentration vs time curve observed in rats for 0-3 h", "type": "ADME", "set-up": "time < 3 hr", "conditions": "rat", "outline": "as §2"}, "[25]": {"assay": "Oral bioavailability in Rhesus monkey", "type": "ADME, organism-based, Macaca mulatta", "conditions": "in vivo", "outline": "as §3"}, "[26]": {"assay": "Mean plasma levels in rats 20 min after iv administration of 100 mg/kg of probenecid 5 min prior to test compound", "type": "ADME, organism-based", "set-up": "dose 100 mg/kg, route intravenous", "conditions": "rat, read-out: Plasma levels", "outline": "as §2"}, "[27]": {"test_system": "Staphylococcus epidermidis", "assay": "Minimum inhibitory concentration against Epil strain of Staphylococcus epidermidis", "type": "functional"}, "[28]": {"assay": "Dose in urine (24-h urine excretion) in female mongrel dogs after iv administration of single 15 mg/kg dose", "type": "ADME, organism-based, Canis lupus familiaris", "set-up": "dose 15 mg/kg, route intravenous", "conditions": "dog", "outline": "(§5)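 Female mongrel dogs (n=6), bladder catheter; urine collected at intervals after single 15 mg/kg iv or oral solution dose, frozen; antibiotic activity by disk-plate agar diffusion against E. coli MB 3804 with standards in pH 6.0 buffer; percent of dose recovered in urine.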"}, "[29]": {"assay": "Percent of urinary recovery in rats after, sc administration of single 20 mg/kg dose in solution (N,range)", "type": "ADME, organism-based", "set-up": "dose 20 mg/kg, route subcutaneous", "conditions": "rat, urine, read-out: Recovery", "outline": "as §1"}, "[30]": {"assay": "Dose in urine (24-h urine excretion) in female mongrel dogs after oral administration of single 15 mg/kg dose", "type": "ADME, organism-based, Canis lupus familiaris", "set-up": "dose 15 mg/kg, route oral", "conditions": "dog", "outline": "as §5"}, "Klebsiella aerogenes": {"test_system": "Klebsiella aerogenes", "assay": "Minimum inhibitory concentration against EB17 strain of Enterobacter aerogenes", "type": "functional"}, "[31]": {"assay": "Mean plasma levels in rats at a time 5 min after iv administration of 100 mg/kg of probenecid 5 min prior to test compound", "type": "ADME, organism-based", "set-up": "dose 100 mg/kg, route intravenous", "conditions": "rat, read-out: Plasma levels", "outline": "as §2"}, "[32]": {"assay": "Half-life of the compound", "type": "ADME", "outline": "as §2"}, "Streptococcus pyogenes [33]": {"test_system": "Streptococcus pyogenes", "assay": "Minimum inhibitory concentration against C203 strain of Streptococcus pyogenes"}},
  "data": [
    {"smiles": "O=C(COc1ccccc1)N[C@@H]1C(=O)N2C(C(=O)O)=C(Cl)CS[C@H]12", "values": [
      {"measurement": "bioavailability", "setting": "[1]", "result": 56, "unit": "%"},
      {"measurement": "bioavailability", "setting": "[2]", "result": 23.1, "unit": "%"},
      {"measurement": "MIC", "setting": "Klebsiella pneumoniae", "result": 128, "unit": "µg/mL"},
      {"measurement": "MIC", "setting": "Staphylococcus aureus [3]", "result": 0.25, "unit": "µg/mL"},
      {"measurement": "MIC", "setting": "Streptococcus pneumoniae [4]", "result": 0.06, "unit": "µg/mL"},
      {"measurement": "MIC", "setting": "Haemophilus influenzae [5]", "result": 1, "unit": "µg/mL"},
      {"measurement": "dose excreted", "setting": "[6]", "result": 10.1, "unit": "%"},
      {"measurement": "concentration at 1 h", "setting": "[7]", "result": 18400, "unit": "ng/mL"},
      {"measurement": "MIC", "setting": "Escherichia coli", "result": 64, "unit": "µg/mL"},
      {"measurement": "MIC", "setting": "Streptococcus pyogenes [8]", "result": 0.125, "unit": "µg/mL"},
      {"measurement": "MIC", "setting": "Streptococcus pneumoniae [9]", "result": 0.125, "unit": "µg/mL"},
      {"measurement": "MIC", "setting": "Staphylococcus aureus [10]", "result": 16, "unit": "µg/mL"},
      {"measurement": "AUC", "setting": "[11]", "result": 38000, "unit": "ng·h/mL"},
      {"measurement": "MIC", "setting": "Salmonella", "result": "> 128", "unit": "µg/mL"},
      {"measurement": "bioavailability", "setting": "[12]", "result": 30, "unit": "%"},
      {"measurement": "MIC", "setting": "Staphylococcus aureus [13]", "result": 0.25, "unit": "µg/mL"},
      {"measurement": "concentration at 2 h", "setting": "[14]", "result": 4600, "unit": "ng/mL"},
      {"measurement": "MIC", "setting": "Staphylococcus aureus [15]", "result": 8, "unit": "µg/mL"},
      {"measurement": "AUC", "setting": "Canis familiaris [16]", "result": 57500, "unit": "ng·h/mL"},
      {"measurement": "AUC", "setting": "Canis familiaris [17]", "result": 16700, "unit": "ng·h/mL"},
      {"measurement": "MIC", "setting": "[18]", "result": "> 128", "unit": "µg/mL"},
      {"measurement": "MIC", "setting": "[19]", "result": 0.25, "unit": "µg/mL"},
      {"measurement": "MIC", "setting": "Haemophilus influenzae [20]", "result": 2, "unit": "µg/mL"},
      {"measurement": "AUC", "setting": "[21]", "result": 5000, "unit": "ng·h/mL"},
      {"measurement": "concentration at 3 h", "setting": "[22]", "result": 500, "unit": "ng/mL"},
      {"measurement": "concentration at 40 min", "setting": "[23]", "result": 25200, "unit": "ng/mL"},
      {"measurement": "AUC at 3 h", "setting": "[24]", "result": 51400, "unit": "ng·h/mL"},
      {"measurement": "bioavailability", "setting": "[25]", "result": 13.1, "unit": "%"},
      {"measurement": "concentration at 20 min", "setting": "[26]", "result": 39100, "unit": "ng/mL"},
      {"measurement": "MIC", "setting": "[27]", "result": 4, "unit": "µg/mL"},
      {"measurement": "dose excreted", "setting": "[28]", "result": 48, "unit": "%"},
      {"measurement": "dose excreted", "setting": "[29]", "result": 43.8, "unit": "%"},
      {"measurement": "dose excreted", "setting": "[30]", "result": 18, "unit": "%"},
      {"measurement": "MIC", "setting": "Klebsiella aerogenes", "result": "> 128", "unit": "µg/mL"},
      {"measurement": "concentration at 5 min", "setting": "[31]", "result": 66000, "unit": "ng/mL"},
      {"measurement": "half-life", "setting": "[32]", "result": 30, "unit": "min"},
      {"measurement": "MIC", "setting": "Streptococcus pyogenes [33]", "result": 0.06, "unit": "µg/mL"}
    ]}
  ]
}
